Test [1] deals with T47D. Kind of test: Antiproliferative activity against human T47D cells after 48 hrs by SRB assay. Type of test: functional, cell-based. In outline: (§1)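 Human breast tumor T47D and MDA-MB-231 cells (ATCC) were treated with compounds for 48 h, and proliferation/viability was measured. […] Cycloheximide and rotenone served as positive controls.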
Test [2] has as its system MDA-MB-231. The test is described as follows: Antiproliferative activity against human MDA-MB-231 cells after 48 hrs by SRB assay. Type of test: functional, cell-based. Particulars: MDA-MB-231, 48 h. In a few lines: as §1
The nature of test [3]: Inhibition of hypoxia-induced HIF-1 activation in human T47D cells by luciferase reporter gene assay. Format: cell-based. In a few lines:
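T47D cells carrying the reporter were incubated under hypoxia (1% O2) for 16 h while exposed to a range of compound concentrations. […] Cycloheximide and rotenone served as positive controls.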

Regarding `CC(=O)CCCC(C)(C)C(=O)CC/C(C)=C/CC/C(C)=C/CCC1=CC(=O)OC1O` (configuration not stated), the IC50 in test [1] and in test [2] was more than 10 µM throughout.

As to `CC1=C(CC/C(C)=C/CC/C(C)=C/CCC2=CC(=O)OC2O)C(C)(C)CCC1O` (configuration not stated), the IC50 in test [1] and in test [2] was more than 10 µM throughout.

On to `CC(=O)O[C@H](C/C=C(\C)CC/C=C(\C)CCC1=C(C)CCC(=O)C1(C)C)C1=CC(=O)OC1`, for which the half-inhibitory concentration (IC50) in test [1] is more than 10 µM; in test [2] it was more than 10 µM; in test [3] it was 3.5 µM.

Turning to `CC1=C(CCC(C)(O)/C=C/C/C(C)=C/CCC2=CC(=O)OC2O)C(C)(C)CCC1` (configuration not stated), the IC50 in test [1] and in test [2] was more than 10 µM each time.

Regarding `C=C1CCCC(C)(C)C1(O)CC/C(C)=C/CC/C(C)=C/CCC1=CC(=O)OC1O` (configuration not stated), the IC50 in test [1] and in test [2] was more than 10 µM throughout.

As for `CC1=C(CC/C(C)=C/CC/C(C)=C/CCC2=CC(=O)OC2O)C(C)(C)CCC1` (configuration not stated) [LUFFARIELLOLIDE], the IC50 in test [1] turned out to be 5.1 µM; in test [2], 4.5 µM; in test [3] it was 3.6 µM.

Consider `CC1=C(CC/C(C)=C/CC/C(C)=C/C[C@@H](O)C2=CC(=O)OC2)C(C)(C)C(=O)CC1`, for which the IC50 in test [1] was more than 10 µM; in test [2] it was more than 10 µM; in test [3], 3.2 µM.

On to `CC1=C(CC/C(C)=C/CC/C(C)=C/CCC2=CC(=O)OC2O)C(C)(C)CCC1=O` (configuration not stated) [ACANTHOLIDE B], for which the IC50 in test [1] and in test [2] was more than 10 µM in each case.

Regarding `C=C(CCC1=C(C)CCCC1(C)C)C(O)CC/C(C)=C/CCC1=CC(=O)OC1O` (configuration not stated), the half-maximal inhibitory concentration (IC50) in test [1] was more than 10 µM; in test [2], more than 10 µM; in test [3] it was 7.1 µM.

Take `CC1=C(CC/C(C)=C/CC/C(C)=C/CCC2=CC(=O)OC2O)C(C)(C)C(=O)CC1` (configuration not stated): the concentration for half-maximal inhibition (IC50) in test [1] was more than 10 µM; in test [2] it was more than 10 µM; in test [3], 6.2 µM.

Consider `CC1=C(CC/C(C)=C/CC/C(C)=C/C[C@@H](O)C2=CC(=O)OC2)C(C)(C)CCC1`, for which the 50% inhibitory concentration (IC50) in test [1] and in test [2] was more than 10 µM in each case.

Source of the values: ChEMBL document CHEMBL2406910, “Structures and potential antitumor activity of sesterterpenes from the marine sponge Hyrtios communis” (J Nat Prod, 2013).
